How the values were obtained:
[1] = test system: Trypanosoma brucei rhodesiense; assay: Antitrypanosomal activity against Trypanosoma brucei rhodesiense STIB900 trypomastigote forms; assay type: functional, organism-based
[2] = Selectivity index, ratio of IC50 against rat L6 cells to IC50 against Trypanosoma cruzi Tuluhaen C2C4; assay type: toxicity, cell-based; conditions: read-out: Ratio IC50
Method in brief: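 Selectivity index calculated as the IC50 for L6 cytotoxicity divided by the IC50 for antitrypanosomal activity against T. cruzi amastigotes (Tulahuen C4).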

L6 = assay: Cytotoxicity against rat L6 cells; assay type: cell-based
Trypanosoma cruzi = assay: Antitrypanosomal activity against LacZ expressing Trypanosoma cruzi Tuluhaen C2C4 amastigotes; assay type: functional, organism-based
[3] = test system: Trypanosoma brucei brucei; assay: Antitrypanosomal activity against Trypanosoma brucei brucei NYSM bloodstream forms incubated for 46 hrs by alamar blue assay; assay type: functional, organism-based
Method in brief: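 Bloodstream parasites grown in HMI-9 medium with 10% FCS, wild type. Plated at a final density of 0.5 × 10^5 cells/mL with compound dilutions for 46 h, then AlamarBlue added for 2 more h. Fluorescence read at excitation 530 nm, emission 584 nm. IC50 from nonlinear sigmoidal dose–response fit; triplicate runs, reported ± SD.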

IC50 [1] [µM] | IC50 (Trypanosoma cruzi) [µM] | IC50 [3] [µM] | Structure (SMILES) | selectivity ratio [2] | IC50 (L6) [µM]
35.9 | 0.04 |  | COc1c(C)n(OC)c2c(c1=O)[C@@H](CCCCCc1ccccc1)CC[C@H]2OC | 6.5 | 0.26
30.4 | 0.02 | 24.1 | COc1c(C)n(OC)c2c(c1=O)[C@@H](CCCCCc1ccccc1)CCC2 | 33.8 | 0.64
14.3 | 0.17 | > 100 | CCCCCCCC[C@H]1CCC(=O)c2[nH]c(C)c(OC)c(=O)c21 | 1080 | 184
55.7 | 3.1 |  | COc1c(OC)c(C)[n+]([O-])c2c1[C@H](CCCCCc1ccccc1)CCC2 | 13.5 | 41.1
 | 2.9 |  | O=C(Cn1ccnc1[N+](=O)[O-])NCc1ccccc1 [BENZNIDAZOLE] |  | 
 |  | 0.31 | Cc1ccc(C(=O)Nc2ccc(S(=O)(=O)O)c3cc(S(=O)(=O)O)cc(S(=O)(=O)O)c23)cc1NC(=O)c1cccc(NC(=O)Nc2cccc(C(=O)Nc3cc(C(=O)Nc4ccc(S(=O)(=O)O)c5cc(S(=O)(=O)O)cc(S(=O)(=O)O)c45)ccc3C)c2)c1 [SURAMIN] |  | 
53.3 | 0.1 | > 100 | CCCCCCCC[C@H]1CCCc2c1c(=O)c(OC)c(C)n2OC | 1.9 | 0.19
87.9 | 2.2 | > 100 | CCCCCCCC[C@@H]1CCCc2c1c(=O)c(OC)c(CO)n2OC | 10.1 | 22.1
45.8 | 0.04 | > 100 | CCCCCCCC[C@H]1CC[C@@H](OC)c2c1c(=O)c(OC)c(C)n2OC | 1.8 | 0.07
32.6 | 0.49 | > 100 | CCCCCCCC[C@@H]1CCCc2[nH]c(C)c(OC)c(=O)c21 | 1.5 | 0.75
38.6 | 1.1 | 31 | CCCCCCCCc1ccc(OC)c2[nH]c(C)c(OC)c(=O)c12 | 22.7 | 25.7

Structure (SMILES) | IC50 [1] [µM] | IC50 (Trypanosoma cruzi) [µM] | IC50 [3] [µM] | selectivity ratio [2] | IC50 (L6) [µM]
CCCCCCCC[C@H]1CC[C@@H](OC)c2[nH]c(C)c(OC)c(=O)c21 | 38.5 | 0.23 | 80.3 | 4 | 0.91

From ChEMBL document CHEMBL3352271, “Antitrypanosomal quinoline alkaloids from the roots of Waltheria indica” (J Nat Prod, 2014)
